# From PubChem BioAssay
# Calls of active or inactive are those of the source.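 The calls were made as follows, unless noted: active = viability at or below 10% of carrier control in both of two separate runs; inconclusive = viability at or below 10% in only one of the two runs; inactive = the rest.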
# Legend:
# [1] = reducers of endogenous Her2 protein level, primary screen, SKBR3 breast tumor cells, AlphaScreen, ATP viability (AID 461;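 active = Her2 level under about 52% in both replicate screens, with viability over 70% of control, limit read from the data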;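 as to Her2 level: lower value means less Her2 protein in the cells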;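 as to viability: percent of carrier control wells set as 100% viability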); conditions: 18-24 h, measured here: SKBR3 viability, ATP luminescence, at 10 µM
# [2] = target: Receptor tyrosine-protein kinase erbB-2 (Homo sapiens) (UniProt P04626); assay: as above; conditions: 18-24 h, at 10 µM, stronger effect = lower value
# Receptor tyrosine-protein kinase erbB-2 (Homo sapiens), sequence (P04626 whole entry, looked up): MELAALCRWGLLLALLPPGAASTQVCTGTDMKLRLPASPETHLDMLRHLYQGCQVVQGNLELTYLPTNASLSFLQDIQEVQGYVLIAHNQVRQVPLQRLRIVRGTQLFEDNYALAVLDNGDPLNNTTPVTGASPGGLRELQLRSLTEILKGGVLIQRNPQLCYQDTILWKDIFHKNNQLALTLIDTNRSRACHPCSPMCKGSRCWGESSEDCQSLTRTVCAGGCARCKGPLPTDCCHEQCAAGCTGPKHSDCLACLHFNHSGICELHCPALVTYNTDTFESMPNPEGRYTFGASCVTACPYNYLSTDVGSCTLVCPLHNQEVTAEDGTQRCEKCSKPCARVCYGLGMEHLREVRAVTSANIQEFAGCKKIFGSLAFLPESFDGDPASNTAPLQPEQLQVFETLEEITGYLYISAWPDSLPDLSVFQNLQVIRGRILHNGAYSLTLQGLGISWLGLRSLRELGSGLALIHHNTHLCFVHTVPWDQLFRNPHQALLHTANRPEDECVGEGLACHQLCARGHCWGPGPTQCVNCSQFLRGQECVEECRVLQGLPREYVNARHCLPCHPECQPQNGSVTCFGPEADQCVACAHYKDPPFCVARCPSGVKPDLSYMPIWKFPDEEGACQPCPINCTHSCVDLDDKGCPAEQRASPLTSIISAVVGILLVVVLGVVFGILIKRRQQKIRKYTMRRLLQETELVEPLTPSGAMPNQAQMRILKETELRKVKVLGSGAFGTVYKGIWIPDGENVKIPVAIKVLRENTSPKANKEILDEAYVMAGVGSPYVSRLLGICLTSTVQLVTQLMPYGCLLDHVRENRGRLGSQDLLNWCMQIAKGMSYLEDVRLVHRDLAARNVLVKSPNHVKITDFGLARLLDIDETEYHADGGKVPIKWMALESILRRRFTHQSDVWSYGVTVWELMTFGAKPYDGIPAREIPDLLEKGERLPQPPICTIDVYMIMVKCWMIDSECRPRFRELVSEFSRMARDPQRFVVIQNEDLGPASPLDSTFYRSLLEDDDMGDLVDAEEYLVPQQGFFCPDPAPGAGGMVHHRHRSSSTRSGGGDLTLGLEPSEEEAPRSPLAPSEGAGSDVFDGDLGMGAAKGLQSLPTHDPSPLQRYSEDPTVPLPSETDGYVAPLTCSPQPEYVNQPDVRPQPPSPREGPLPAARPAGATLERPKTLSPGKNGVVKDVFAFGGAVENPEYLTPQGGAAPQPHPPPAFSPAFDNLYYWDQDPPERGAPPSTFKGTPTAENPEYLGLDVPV
# [3] = SK-BR-3 cell growth inhibitors, pilot screen, 24 h, human (AID 572); conditions: SK-BR-3 viability, CellTiter-Glo luminescence, at 10 µM, stronger effect = lower value;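 also: compound exposure lasted between 18 and 24 h rather than exactly 24 h; 100% = carrier-treated control wells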
# [4] = HUVEC growth inhibition – cell-based, human, primary screen (AID 575;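 active = viability at or below 30% in both replicate assays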;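 also: 100% = median of untreated cell wells with 0.1% DMSO on each plate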); conditions: HUVEC proliferation, CellTiter-Glo luminescence, 72 h; at 10 µM; stronger effect = lower value
# Summary of the method: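 material = primary HUVEC, no more than 12 passages | input = 1250 cells per well | controls = vehicle and MePR control wells | measured by = CTG luminescence | times = 72 h compound incubation | format = collagen-coated 384-well format | read-out = % viability vs DMSO wells | doses = single 10 µM dose, 0.1% DMSO, from 5x medium stock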
# [5] = growth inhibitors of H69AR lung tumor, primary screen, human, duplicate replicates (AID 580;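 active = viability at or under a set limit in both replicates, limit being median viability minus 3 SD, cut at about 48% in these data, passing the limit was not always enough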;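 also: 100% = mean luminescence of untreated wells and 0% = no signal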); conditions: H69AR lung tumor cells viability, ATP luminescence, 72 h; at 10 µM; stronger effect = lower value
# [6] = reversal of MRP1-mediated doxorubicin resistance, pilot screen, H69AR cells, doxorubicin co-treatment (AID 601;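 active = viability loss from added drug above about 55%, and viability with drug at most 40%, in both replicates, limit read from the data, passing the limit was not always enough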); conditions: CellTiter-Glo, 72 h, at 10 µM; for differential viability (reversal): stronger effect = higher value
# [7] = 384-well plate pilot, post-Golgi transport modulator project, inhibition of yeast transport mutant growth (AID 636; in the data active = inhibition above about 31%); conditions: absorbance 615 nm, about 18 h, stronger effect = higher value
# [8] = growth suppression of yeast trafficking mutant, preliminary HTS, modulators of trafficking downstream of Golgi apparatus project, 1536-format plate, OD 615 nm (AID 637; in the data active = inhibition above about 30%); conditions: yeast transport mutant growth, absorbance 615 nm, 18 h; stronger effect = higher value
# [9] = H69AR cells + 2 uM doxorubicin, measured here: viability with 2 uM doxorubicin, stronger effect = lower value
# [10] = H69AR cells, compound alone cytotoxicity
SMILES,viability [1] [%],Her2 level [2],viability [3],viability [4],viability [5],differential viability (reversal) ([6]; H69AR cells + 2 uM doxorubicin),"viability [6, 9] [%]","viability [6, 10] [%]",inhibition [7],inhibition [8]
COc1ccc(C(C(C(=O)c2ccco2)N2CCOCC2)N2CCOCC2)cc1 (stereo not given),97,95% (inactive),97% (inactive),85.6% (inactive),87.3% (inactive),-4.03% (inactive),91.4,87.3,-6.53% (inactive),-10.6% (inactive)
Cc1ccc(-n2ncc3c(Nc4c(C)n(C)n(-c5ccccc5)c4=O)ncnc32)c(C)c1,99,94.5% (inactive),99% (inactive),96.2% (inactive),92.3% (inactive),9.15% (inactive),83.2,92.3,-4.8% (inactive),1.45% (inactive)
Cc1nc2sc(C(c3ccc(Br)cc3)N3CC(C)OC(C)C3)c(O)n2n1 (stereo not given),80,112% (inactive),80% (inactive),109% (inactive),105% (inactive),15.2% (inactive),90.2,105,-2.21% (inactive),-3.44% (inactive)
C/C(N)=C(\C#N)C(=O)NCCc1ccccn1,81,102% (inactive),81% (inactive),108% (inactive),114% (inactive),7.44% (inactive),107,114,-1.45% (inactive),1.48% (inactive)
Cc1ccccc1NC(=O)NCCCN1CCN(C2CCCCC2)CC1,102,102% (inactive),102% (inactive),104% (inactive),95.8% (inactive),2.42% (inactive),93.4,95.8,-1.04% (inactive),0.16% (inactive)
CN1C(=O)C(CC(=O)N2CCN(C(c3ccccc3)c3ccccc3)CC2)N(C)C1=O (stereo not given),90.5,83% (inactive),90.5% (inactive),89.1% (inactive),81.9% (inactive),-14% (inactive),95.9,81.9,0.26% (inactive),-3.67% (inactive)
Cc1ccc(NC(=O)C2CC=CCC2C(=O)N2CCCCC2)cc1 (stereo not given),71,76.5% (inactive),71% (inactive),95.7% (inactive),95.7% (inactive),12.5% (inactive),83.2,95.7,-5.54% (inactive),-1.31% (inactive)
CN1CCN(c2oc(COc3ccc(-c4ccccc4)cc3)nc2C#N)CC1,83.5,72.5% (inactive),83.5% (inactive),66.3% (inactive),78.3% (inactive),17.7% (inactive),60.5,78.3,-5.6% (inactive),0.79% (inactive)
CC1=C(C(=O)Nc2ccccc2)C(c2cccs2)C(C#N)=C(SCC#N)N1 (stereo not given),104,96.5% (inactive),104% (inactive),64% (inactive),82.8% (inactive),-13.4% (inactive),96.2,82.8,-0.4% (inactive),19.2% (inactive)
COc1ccccc1N1CCN(C(=O)c2ccc(S(=O)(=O)N3CCCCCC3)cc2)CC1,89.5,98.5% (inactive),89.5% (inactive),89.4% (inactive),85.5% (inactive),-2.48% (inactive),88,85.5,-5.73% (inactive),-3.44% (inactive)
CCC(=O)OCCn1c(=O)c2cc3c(=O)n(CCOC(=O)CC)c(=O)c3cc2c1=O,99,135% (inactive),99% (inactive),98.3% (inactive),87.2% (inactive),-3.94% (inactive),91.1,87.2,4.55% (inactive),-4.83% (inactive)
Cc1ccc(C(c2sc3nc(C)nn3c2O)N2CC(C)OC(C)C2)cc1 (stereo not given),97,93% (inactive),97% (inactive),104% (inactive),101% (inactive),11.1% (inactive),90.2,101,-1.17% (inactive),0.49% (inactive)
CCOc1cc(C(=O)Nc2ccon2)cc(OCC)c1OCC,100,110% (inactive),100% (inactive),96.8% (inactive),99.4% (inactive),2.21% (inactive),97.2,99.4,-3.03% (inactive),-1.17% (inactive)
Cc1ccc(S(=O)(=O)C2(C(=O)NC3CCCC3)CC2)cc1,148,87.5% (inactive),148% (inactive),104% (inactive),97.1% (inactive),9.32% (inactive),87.8,97.1,-2.34% (inactive),-2.22% (inactive)
CCCNC(=O)NC(C(=O)OC)C12CC3CC(CC(C3)C1)C2 (stereo not given),101,76.5% (inactive),101% (inactive),80.4% (inactive),102% (inactive),10.1% (inactive),91.6,102,-5% (inactive),-1.5% (inactive)
CC(C)(C)n1nnnc1CN1CCC(NC(=O)NC2CCCCC2)CC1,95,72% (inactive),95% (inactive),97% (inactive),106% (inactive),15.1% (inactive),91.3,106,-5.53% (inactive),-2.5% (inactive)
CCN1CCN(C(=O)c2ccc3c(=O)n(C4CCCC4)c(=S)[nH]c3c2)CC1,85.5,108% (inactive),85.5% (inactive),82.9% (inactive),84.7% (inactive),9.82% (inactive),74.8,84.7,7.37% (inactive),19.5% (inactive)
CC12CN3CC(C)(CN(C1)C3c1cc(Br)ccc1O)C2=O (stereo not given),95.5,124% (inactive),95.5% (inactive),87% (inactive),100% (inactive),1.15% (inactive),98.9,100,-0.65% (inactive),-3.83% (inactive)
Cc1cc(=O)n2[nH]c(COc3ccccc3)nc2n1,101,105% (inactive),101% (inactive),94.1% (inactive),108% (inactive),14% (inactive),94,108,-5.33% (inactive),-6.13% (inactive)
CC(C)CC(c1nnnn1C1CCCC1)N1CCN(c2ccccc2F)CC1 (stereo not given),92.5,94% (inactive),92.5% (inactive),103% (inactive),84.2% (inactive),-7.72% (inactive),91.9,84.2,-6.32% (inactive),10.7% (inactive)
CCOC(=O)C1C(=O)N(C(=O)c2ccc(OC)cc2)CC1c1ccccc1 (stereo not given),91.5,94.5% (inactive),91.5% (inactive),83.3% (inactive),86.6% (inactive),1.9% (inactive),84.7,86.6,-0.65% (inactive),-5.41% (inactive)
O=c1oc2ccccc2n1CCn1c2ccccc2c2nc3ccccc3nc21,85,96% (inactive),85% (inactive),53.2% (inactive),34.2% (active),-3.67% (inactive),37.8,34.2,-1.05% (inactive),-3.71% (inactive)
O=C(O)c1[nH]nc2c1COc1ccccc1-2,93.5,92% (inactive),93.5% (inactive),109% (inactive),100% (inactive),7.14% (inactive),93.3,100,-0.92% (inactive),2.95% (inactive)
CCOC(=O)N1CCC(NC(=O)CCc2c(C)nc3c(c(C)nn3C(C)(C)C)c2C)CC1,91,78.5% (inactive),91% (inactive),82.2% (inactive),85.1% (inactive),1.25% (inactive),83.9,85.1,-4.61% (inactive),-3.02% (inactive)
CCOC(=O)C1CCCN(C(=O)c2ccc(CS(=O)(=O)Cc3ccccc3C)o2)C1 (stereo not given),94.5,97.5% (inactive),94.5% (inactive),84.4% (inactive),96.2% (inactive),9.89% (inactive),86.3,96.2,-0.39% (inactive),-8.23% (inactive)
CCCC(=O)Nc1cccc(NC(=O)CN2CCN(c3ccccc3OC)CC2)c1,98.5,83% (inactive),98.5% (inactive),96.6% (inactive),82.9% (inactive),-3.71% (inactive),86.6,82.9,-5.81% (inactive),-4.92% (inactive)
CCOc1cc(NC(=O)c2ccco2)c(OCC)cc1NC(=O)Cc1cccc(OC)c1,107,99.5% (inactive),107% (inactive),61.2% (inactive),86.7% (inactive),-0.055% (inactive),86.7,86.7,0.68% (inactive),-6.39% (inactive)
CCCn1c2ccccc2c2nnc(SCC(=O)OCC)nc21,95,78.5% (inactive),95% (inactive),88.8% (inactive),91.2% (inactive),11% (inactive),80.2,91.2,-0.66% (inactive),3.64% (inactive)
O=C(c1ccccc1F)N1CCN(Cc2cccc(Cl)c2)CC1,101,104% (inactive),101% (inactive),107% (inactive),100% (inactive),16.8% (inactive),83.6,100,-5.32% (inactive),-2.86% (inactive)
